Source: PubChem (several laboratories)
Mdm2 MdmX PPI = disrupts the human Mdm2-MdmX interaction | O15151+Q00987 | SaOS-2 split-luciferase Mdm2/MdmX complementation, luminescence | inhibition, % at 8 µM | 330,000 compounds, 3% hits | AID 485346;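 active = inhibition of at least 50% at 8 µM in the primary screen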
Target sequence (O15151 whole entry, looked up): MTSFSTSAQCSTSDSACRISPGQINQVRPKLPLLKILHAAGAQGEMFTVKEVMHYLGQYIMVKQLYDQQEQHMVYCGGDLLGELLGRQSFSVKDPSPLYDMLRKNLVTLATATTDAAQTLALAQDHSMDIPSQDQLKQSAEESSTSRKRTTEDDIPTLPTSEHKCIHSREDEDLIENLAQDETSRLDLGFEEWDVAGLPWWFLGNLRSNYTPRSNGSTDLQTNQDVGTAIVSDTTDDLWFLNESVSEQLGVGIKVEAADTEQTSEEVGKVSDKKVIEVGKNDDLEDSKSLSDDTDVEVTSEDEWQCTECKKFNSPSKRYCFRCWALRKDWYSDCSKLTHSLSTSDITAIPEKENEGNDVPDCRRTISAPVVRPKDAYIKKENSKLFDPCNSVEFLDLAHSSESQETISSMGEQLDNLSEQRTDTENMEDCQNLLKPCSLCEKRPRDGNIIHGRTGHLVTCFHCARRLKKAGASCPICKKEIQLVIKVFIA
Target sequence (Q00987 whole entry, looked up): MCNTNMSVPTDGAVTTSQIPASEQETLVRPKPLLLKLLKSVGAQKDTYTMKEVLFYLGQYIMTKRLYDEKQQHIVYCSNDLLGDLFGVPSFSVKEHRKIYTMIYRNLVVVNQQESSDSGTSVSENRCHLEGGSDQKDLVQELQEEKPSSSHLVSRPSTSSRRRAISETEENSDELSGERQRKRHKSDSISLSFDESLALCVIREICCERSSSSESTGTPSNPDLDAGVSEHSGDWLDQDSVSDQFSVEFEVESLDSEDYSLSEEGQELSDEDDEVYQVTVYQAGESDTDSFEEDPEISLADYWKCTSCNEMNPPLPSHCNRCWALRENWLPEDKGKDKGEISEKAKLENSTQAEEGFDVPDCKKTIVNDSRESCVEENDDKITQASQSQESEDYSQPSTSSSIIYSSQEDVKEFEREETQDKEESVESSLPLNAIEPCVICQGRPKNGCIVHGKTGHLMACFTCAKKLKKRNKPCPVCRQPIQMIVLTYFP
CSC inhib = cancer stem cell inhibition; inhibition, % at 7.5 µM; 300,000 compounds, 1.1% hits; AID 2717; cancer stem cell-like cells viability, luminescence; in the data active = inhibition above about 75%; tested in HMLE shEcad cells
Beta cell apopt = blocks beta cell apoptosis. INS-1E cytokine-induced death, ATP luminescence, 48 h; percent of positive-control rescue, neutral wells zero. protection from apoptosis, % (test concentration not listed). AID 435005. 300,000 compounds, 0.8% hits;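 active = Every replicate reaches about 75%, or at least half do and their mean reaches it too, limit read from the data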;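 note: 0% = cytokine-treated negative control wells and 100% = positive control rescue; higher means more ATP so stronger rescue from cytokine killing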
XBP1 UPR activ = adaptive UPR (XBP1) activation | activation, % at 20 µM | 330,000 compounds, 0.33% hits | CHO-XBP1 luciferase reporter, IRE1-XBP1 UPR activation, luminescence; percent of tunicamycin response, DMSO as zero;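 active = versus positive control, 20 µM dose yields 30% or more activation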;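 note: 100% = tunicamycin at 10 µg/mL and 0% = DMSO only wells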
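assay system = CHO-XBP1 luciferase reporter cells | amount = 1000 cells/well | buffer or medium = F12 plus 10% FBS | compound dosing = single point, 20 µM final compound, 1% DMSO | incubation = 16-18 h cell attachment at 37 °C, then 6 h compound exposure | detection = Steady-Glo luminescence read | controls = tunicamycin 10 µg/mL and vehicle-only wells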
UPR CHOP act = apoptotic UPR (CHOP) activation; CHO-CHOP luciferase reporter, luminescence; percent of tunicamycin response over DMSO baseline; activation, % at 10 µM; 330,000 compounds, 0.34% hits;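 active = at 10 µM dose, activation of 40% or more, normalized to positive control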;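 note: 100% = tunicamycin at 10 µg/mL and 0% = DMSO alone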
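System: CHO CHOP reporter cells. Amount: 500 cells per well. Buffer or medium: F12 medium, 10% FBS. Compound dosing: one dose, 10 µM in 0.5% DMSO. Incubation: 6 h compound exposure at 37 °C after overnight seeding. Technique: Steady-Glo luciferase luminescence. Benchmarks: tunicamycin and DMSO controls.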
SKKanGAS inh = SKKanGAS growth inhibition | S. pyogenes SKKanGAS, kanamycin growth, BacTiter-Glo, 6 h | inhibition, % at 7.5 µM | 300,000 compounds, 1.3% hits;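 active = mean replicate score, as percent of positive control median, at least 50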;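 note: strain carries kanamycin resistance gene driven by streptokinase promoter and grows in 40 µg/ml kanamycin; loss of luminescence reflects streptokinase promoter inhibition or plain growth inhibition; 0% = median of DMSO wells and 100% = positive control at its reference dose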
Mdm2 MdmX conf = human Mdm2/MdmX binding inhibition, confirmed; shares compounds with Mdm2 MdmX PPI; luminescent assay; inhibition, % at 8 µM; 10,000 compounds, 55% hits; in the data active = inhibition above about 40%
FLuc counter = full-length luciferase inhibition in Mdm2/MdmX counter-screen; AID 504607; SaOS-2 full-length luciferase counterscreen, luminescence; 6,200 compounds, 77% hits; shares compounds with Mdm2 MdmX PPI; inhibition, % at 8 µM;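 active = mean inhibition at 8 µM reaching about 37%, which flags the compound as non-specific, limit read from the data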;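 note: p53-null SaOS-2 cells with luciferase driven by a doxycycline-inducible promoter; compound on cells about two nights before reading with doxycycline added after day one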
Numbers without * were called inactive. Hits are enriched below; roughly 4.8% of the tested compounds scored in any of these assays.

For COc1ccc(-c2oc(=O)c3cc(OC)c(OC)cc3c2-c2ccc3c(c2)OCO3)cc1 the results were Mdm2 MdmX PPI 25, CSC inhib 9, Beta cell apopt 2, XBP1 UPR activ 2 and UPR CHOP act 5.
For CCCC(C(=O)NC(C)(C)C)N(Cc1ccc(F)cc1)C(=O)c1snc(C(N)=O)c1N (stereo unspecified) the results were Mdm2 MdmX PPI -21, CSC inhib -3, XBP1 UPR activ -1, UPR CHOP act -2 and SKKanGAS inh -3.
For COc1ccc(-c2cn[nH]c2-c2ccc(OC)cc2O)cc1 the results were Mdm2 MdmX PPI 71*, CSC inhib -6, Beta cell apopt -27, XBP1 UPR activ -3, UPR CHOP act -1, SKKanGAS inh 12, Mdm2 MdmX conf 62* and FLuc counter 32.
`O=C(CCCN=C1NS(=O)(=O)c2ccccc21)OCC(=O)c1ccccc1Cl` gave Mdm2 MdmX PPI -20, CSC inhib -10, Beta cell apopt -3, XBP1 UPR activ 0, UPR CHOP act 0 and SKKanGAS inh -28.
For O=C(OCCN1CCN(C2=NS(=O)(=O)c3ccccc32)CC1)c1ccccc1F the results were Mdm2 MdmX PPI -22, CSC inhib 8, Beta cell apopt 1, XBP1 UPR activ -7, UPR CHOP act -1 and SKKanGAS inh -3.
O=C(CCN1CCN(c2ccccc2)CC1)N/N=C/c1ccccc1O was read as Mdm2 MdmX PPI 60*, CSC inhib 39, Beta cell apopt 30, XBP1 UPR activ -1, UPR CHOP act -1, SKKanGAS inh 5, Mdm2 MdmX conf 56* and FLuc counter 56*.
For CCN(CC)CCNC(=O)c1ccc(NC(=O)C2CC(=O)N(c3ccc4c(c3)OCCO4)C2)cc1 (stereo unspecified) the results were Mdm2 MdmX PPI 10, CSC inhib -11, Beta cell apopt 2, XBP1 UPR activ 0, UPR CHOP act 1 and SKKanGAS inh -2.
Screening COc1ccc([C@@H]2[C@@H]3C(=O)N(C(C)(C)C)C(=O)[C@@H]3[C@]3(CC(C)C)C(=O)N(c4cccc(Br)c4)C(=O)N23)cc1 returned Mdm2 MdmX PPI 7, CSC inhib -3, Beta cell apopt 3, XBP1 UPR activ -3, UPR CHOP act 0 and SKKanGAS inh -1.
CCOC(=O)Oc1c(OC)cc(C(=O)O[C@@H]2C[C@@H]3CN4CCc5c([nH]c6cc(OC)ccc56)[C@H]4C[C@@H]3[C@H](C(=O)OC)[C@H]2OC)cc1OC was read as Mdm2 MdmX PPI 88*, CSC inhib 15, Beta cell apopt 6, XBP1 UPR activ -5, UPR CHOP act 7, Mdm2 MdmX conf 58* and FLuc counter 49*.
`CCCCC(CCCC)=N/N=C/c1c(O)n(CC)c2cc(C3=NNC(=O)CC3)ccc12` gave Mdm2 MdmX PPI 58*, CSC inhib -17, Beta cell apopt 19, XBP1 UPR activ 1, UPR CHOP act 4, SKKanGAS inh 8 and Mdm2 MdmX conf 9.
`Cc1ccc(S(=O)(=O)N2CCC(C(=O)Nc3nnc(C4CCCC4)s3)CC2)cc1` gave Mdm2 MdmX PPI 18, CSC inhib -16, Beta cell apopt -4, XBP1 UPR activ 7, UPR CHOP act 1 and SKKanGAS inh 0.
Screening Cc1cc(C)c(NC(=O)C2CCCN(S(=O)(=O)c3c(C)noc3/C=C/N(C)C)C2)c(C)c1 (stereo unspecified) returned Mdm2 MdmX PPI 13, CSC inhib -13, Beta cell apopt -4, XBP1 UPR activ -7, UPR CHOP act 9 and SKKanGAS inh -1.
O=C(c1c(F)cccc1F)N1CCN=C1SCc1ccccc1 was read as Mdm2 MdmX PPI -5, CSC inhib -2, Beta cell apopt -2, XBP1 UPR activ -2, UPR CHOP act -1 and SKKanGAS inh 0.
`CC(=O)Oc1c(-c2ccc(Br)o2)oc2ccccc2c1=O` gave Mdm2 MdmX PPI 93*, CSC inhib 21, Beta cell apopt 2, XBP1 UPR activ -1, UPR CHOP act 1, SKKanGAS inh 86*, Mdm2 MdmX conf 41* and FLuc counter 30.
`Cc1[nH]nc2nc(SCC(=O)NCCC3=CCCCC3)n(-c3ccc(Br)cc3)c(=N)c12` gave Mdm2 MdmX PPI 91*, CSC inhib 56, Beta cell apopt 93*, XBP1 UPR activ 23, UPR CHOP act 5, SKKanGAS inh 6, Mdm2 MdmX conf 47* and FLuc counter 31.
Cc1ccc(C2(CCNCc3ccc(N(C)C)cc3)CCOC(C(C)C)C2)cc1 (stereo unspecified) was read as Mdm2 MdmX PPI 93*, CSC inhib 13, Beta cell apopt 19, XBP1 UPR activ 1, UPR CHOP act 0, SKKanGAS inh -3 and Mdm2 MdmX conf 23.
`c1ccc(CCNC2=NCCS2)cc1` gave Mdm2 MdmX PPI -14, CSC inhib -7, XBP1 UPR activ -3, UPR CHOP act 1 and SKKanGAS inh 5.
Screening COc1ccc(CNC(=O)c2ccc(N3CCOCC3)c([N+](=O)[O-])c2)cc1 returned Mdm2 MdmX PPI 17, CSC inhib -2, Beta cell apopt 8, XBP1 UPR activ 0, UPR CHOP act 4 and SKKanGAS inh -5.
Screening Cc1ccccc1C(=O)NCCCNC(=O)c1ccccn1 returned Mdm2 MdmX PPI -9, CSC inhib -5, Beta cell apopt 1, XBP1 UPR activ 1, UPR CHOP act 0 and SKKanGAS inh -6.
Screening Cc1ccc(C(=O)Nc2ccnc(-c3cccnc3)n2)cc1 returned Mdm2 MdmX PPI 28, CSC inhib 3, Beta cell apopt -7, XBP1 UPR activ 4, UPR CHOP act 4 and SKKanGAS inh -3.
Cc1ccc(CN2CC(C(=O)Nc3ncccc3C)CC2=O)cc1 (stereo unspecified) was read as Mdm2 MdmX PPI 8, CSC inhib -16, Beta cell apopt -3, XBP1 UPR activ -4, UPR CHOP act 0 and SKKanGAS inh -5.
For Cc1ccccc1Nc1nc(-c2ccccc2)c(C(=O)Nc2cccnc2)s1 the results were Mdm2 MdmX PPI 5, CSC inhib 17, Beta cell apopt 3, XBP1 UPR activ 2, UPR CHOP act 0 and SKKanGAS inh 14.
Nc1ccc(N2CCCCC2)cc1N1CCCCC1 was read as Mdm2 MdmX PPI 80*, CSC inhib 26, Beta cell apopt 113*, XBP1 UPR activ 0, UPR CHOP act -1, SKKanGAS inh 24 and Mdm2 MdmX conf 20.
`CCOc1ccc(-c2nc(N)ncc2-c2ccccc2)c(O)c1` gave Mdm2 MdmX PPI 50*, CSC inhib -4, Beta cell apopt -1, XBP1 UPR activ 2, UPR CHOP act 1, SKKanGAS inh -12 and Mdm2 MdmX conf 25.
